Results published in the EternaBench riboswitch data.

Tested on: MS2 coat protein
Assay: apparent Kd, MS2 coat protein; higher = weaker binding; RNA-MaP array; theophylline 2 mM where present
Procedure, shortened: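 Designs were transcribed by stalled E. coli RNA polymerase on Illumina sequencing-chip clusters. They were titrated with SNAP-549-labelled MS2 coat protein from 0.7 or 1.5 nM, doubling to 3 µM, without and then with constant ligand. Buffer: 100 mM Tris-HCl pH 7.5, 80 mM KCl, 4 mM MgCl2, BSA, DTT, yeast tRNA, Tween-20. Green signal was normalised to red-channel RNA signal and control-cluster median Fmax. Apparent Kd is the median of filtered per-cluster binding-curve fits.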

[1] = designed as: OFF switch for theophylline, no ligand
[2] = ligand present: theophylline, designed as: OFF switch for theophylline
[3] = designed as: ON switch for theophylline, no ligand
[4] = ligand present: theophylline, designed as: ON switch for theophylline

AAACAUUGCUCAGAUACCAGACAUGAGGAUCACCCAUGUACCAAGGUAACCGAAAGGCAUGUCCCUUGGCAGCUGAGCAAUGAAA
apparent Kd [1]: 13.7 nM | apparent Kd [2]: 240 nM

UCGUGUAUAUCGGAUACCAGUGAAAUCGAUACAUGAGGAUCACCCAUGUGAGAGGAUGUACACCCUUGGCAGCUGUAUAUAUCUA
apparent Kd [3]: 32.8 nM | apparent Kd [4]: 14.7 nM

AUCAUGUAAUCAGAUACCAGACAUCUUUUAAUACAUAUUACAUGAGGAUCACCCAUGUUGGUCCCUUGGCAGCUGAAAUAUUUUU
apparent Kd [3]: 197 nM | apparent Kd [4]: 86.8 nM

UCUUACUUGGUAGAUACCAGCGUGUUAUCUUUCUUUUGACAUGAGGAUCACCCAUGUAUAUGCCCUUGGCAGCUGCGUAGUGUGU
apparent Kd [3]: 33.7 nM | apparent Kd [4]: 32.5 nM

AAAUAGGUAGGAGAUACCAGAUACGUUAACAUGAGGAUCACCCAUGUGUAUGCACUUAGUGUCCCUUGGCAGCUCGAGGAUCUGG
apparent Kd [3]: 30.7 nM | apparent Kd [4]: 35.3 nM

ACUAGUUGUGCAGAUACCAGACAUGAGGAUCACCCAUGUUUGGGAUCUAAUGAUCAUCUUGUCCCUUGGCAGCUGUACAUCUAGA
apparent Kd [1]: 78.5 nM | apparent Kd [2]: 33.9 nM

ACGACGCAUACAGAUACCAGUAGAACAUGAGGAUCACCCAUGUCUGAGGCGCUCCGCCACUGCCCUUGGCAGCUGUAUGCGUCAG
apparent Kd [3]: 9.7 nM | apparent Kd [4]: 14.2 nM

UGACAUUGCUCAGAUACCAGACAUGAGGAUCACCCAUGUACCAAGAAAGUACAAUAAAAUGUCCCUUGGCAGCUGAGCAAUGUCU
apparent Kd [1]: 66.8 nM | apparent Kd [2]: 487 nM

UUCUACAUGAGGAUCACCCAUGUAAACGAUACCAGACGAGUAUUAGUCCCUUGGCAGCGUAGAGUGUCGUUUAUAGUAGGAUACC
apparent Kd [3]: 22.7 nM

AUACCUAGUGAGUCGUGUUUCUUUUCAGAUACCAGACUUUUCGUUGUCCCUUGGCAGCUGUUUUACAUGAGGAUCACCCAUGUUG
apparent Kd [1]: 15.7 nM | apparent Kd [2]: 23.6 nM

GGCGGACUUAUAGAUACCAGCACAUGAGGAUCACCCAUGUUUGGUCGCACCUCAGUCCUGUGCCCUUGGCAGCUAUGAUAGAUUU
apparent Kd [1]: 17.3 nM | apparent Kd [2]: 95.1 nM

AGACAUGUAGGAUAAUUGACUAUUACAGAUACCAGACUGUCUAAUGUCCCUUGGCAGCUGCAUUACAUGAGGAUCACCCAUGUUA
apparent Kd [1]: 22.6 nM | apparent Kd [2]: 20.2 nM

AUGUCGUUGAAUACAGCGGCAUGGAGUGAUACCAGAAUGAUCAAAUUCCCUUGGCAGCAUCACAUGAGGAUCACCCAUGUUCGAU
apparent Kd [3]: 29.1 nM | apparent Kd [4]: 34.3 nM

ACAUCCAGAUUAAUCGUGGGCAUACUCGAUACCAGUAUUUUAAUCUACCCUUGGCAGCGACAUGAGGAUCACCCAUGUGCGAUGA
apparent Kd [1]: 12.8 nM | apparent Kd [2]: 21.1 nM

GGCGGACUUAUAGAUACCAGCACAUGAGGAUCACCCAUGUAUGGUCGCACCUCAGUCCUGUGCCCUUGGCAGCUAUAAUAGAUUU
apparent Kd [1]: 19.7 nM | apparent Kd [2]: 115 nM

UCGUGUAUAUCGGAUACCAGUGAAAUCGAUACAUGAGGAUCACCCAUGUGAGUUGAUGUACACCCUUGGCAGCUGUAUAUAUCUA
apparent Kd [3]: 16.2 nM | apparent Kd [4]: 12.4 nM

UGACGAUACCUGGAUACCAGCGACAUGAGGAUCACCCAUGUAUGAGGAUCAGCCAUGUUAUGCCCUUGGCAGCCACGAAGGUCUU
apparent Kd [1]: 33 nM | apparent Kd [2]: 224 nM

CUGGCAGGAUGAUCCGCUGUCAGGGCUGAUACCAGCCACGAAAGUGGCCCUUGGCAGCAGCAAACAUGAGGAUCACCCAUGUAAA
apparent Kd [3]: 144 nM | apparent Kd [4]: 266 nM

GGUCUGAAAACCGAUCAAAGAUCGGAAGAUACCAGAGGGUGAUCCCUCCCUUGGCAGCUUCACAUGAGGAUCACCCAUGUAGACC
apparent Kd [3]: 192 nM | apparent Kd [4]: 151 nM

UAAUAAAUAAGUGAUACCAGCGAGAAAACAUGAGGAUCACCCAUGUUCGCCCAUGUUAAGCGCCCUUGGCAGCACAAAUAUAAAA
apparent Kd [1]: 26.1 nM | apparent Kd [2]: 84.9 nM

UAUACAUGAGGAUCACCCAUGUGCCAUGAUACCAGACAUGAAAAUGUCCCUUGGCAGCAUGGUGAUUGUAUAGCGGGAAACCCGA
apparent Kd [3]: 160 nM | apparent Kd [4]: 196 nM

CGAUGAUCGAGGGAUACCAGAAAUGGUAUUCCUUUAUUUCUUACAUGAGGAUCACCCAUGUUCCCUUGGCAGCUUUUGAUCAUCG
apparent Kd [1]: 86.5 nM | apparent Kd [2]: 149 nM

GGUGGCUGGAUCGAUACCAGCCACCACCGAUAGACCACAUGAGGAUCACCCAUGUUGGGUGGCCCUUGGCAGCGGUCCGGCUGCC
apparent Kd [3]: 278 nM | apparent Kd [4]: 1290 nM

AUCGUACCUAAUGAUACCAGCAAGUGAUCAUAACAUGAGGAUCACCCAUGUAAUCAGUGAUGCCCUUGGCAGCAUAAUCGAUACA
apparent Kd [3]: 146 nM | apparent Kd [4]: 88 nM

AAUAAAUCACAUGAGGAUCACCCAUGUGAUACCAGCCUGGAAACAGGCCCUUGGCAGCACAUGAGGAUCACCCAUGUGCUAAAUA
apparent Kd [1]: 8.81 nM | apparent Kd [2]: 8.4 nM

UGUACAUGAGGAUCACCCAUGUUACGCGAUACCAGACAUGAGAGUGUCCCUUGGCAGCGUGGAGCUGAUACGGCGGGAAGCCGGA
apparent Kd [3]: 43.7 nM | apparent Kd [4]: 39.5 nM
